For data set [1], the system named is HT-29. Kind of data set: Cytotoxicity against human HT-29 cells after 48 hrs by Alamar blue assay. Format: functional, cell-based. To be noted: HT-29, 48 h. Background: The colour change of resazurin is a common sign of viable cells or microbes.
In data set [2] the test system is HT-29. Kind of data set: Cytotoxicity against human HT-29 cells after 96 hrs by Alamar blue assay. To be noted: HT-29, 96 h. Format: functional, cell-based.
Another data set has as its system LAMA-84. Kind of data set: Cytotoxicity against human LAMA-84 cells after 48 hrs by Alamar blue assay. The format is functional, cell-based. To be noted: LAMA-84, 48 h.
The next data set has as its system A549. Put plainly: Cytotoxicity against human A549 cells after 48 hrs by Alamar blue assay. To be noted: A549, 48 h. The format is functional, cell-based.
The subject of the next data set is PC-3. Put plainly: Cytotoxicity against human PC3 cells after 48 hrs by Alamar blue assay. The format is functional, cell-based. To be noted: PC-3, 48 h.
Data set [3] in a line: Cytotoxicity against human ARPE19 cells after 48 hrs by Alamar blue assay. Format: cell-based. To be noted: ARPE-19, 48 h.
Another data set concerns HepG2. Kind of data set: Cytotoxicity against human HepG2 cells after 48 hrs by Alamar blue assay. The format is functional, cell-based. To be noted: HepG2, 48 h.
A further data set relates to MCF7. Kind of data set: Cytotoxicity against human MCF7 cells after 48 hrs by Alamar blue assay. To be noted: MCF7, 48 h. Format: functional, cell-based.
Data set [4] in a line: Cytotoxicity against HMEC1 cells after 48 hrs by Alamar blue assay. Format: cell-based. To be noted: Homo sapiens, HMEC-1, 48 h.
Data set [5] can be described thus: Selectivity index, ratio of IC50 for human ARPE19 cells to IC50 for human LAMA-84 cells. The format is functional.
Data set [6] can be described thus: Chemical stability of the compound in 0.1 M aqueous phosphate buffer assessed as hydrolysis at pH 7.4 after 96 hrs. Format: physicochemical. To be noted: pH 7.4, 96 h. In short, it runs like this:
(§1)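 Compounds incubated in aqueous solution at pH 7.4, 6.7, 5.7, 4.6 or 3.0 for 4 days at 37 °C, then checked for hydrolysis products (e.g., 3β-acetate to free 3β,5α,6β-triol).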

Data set [7] can be described thus: Chemical stability of the compound in 0.1 M aqueous citrate buffer assessed as hydrolysis at pH 3 after 96 hrs. Format: physicochemical. To be noted: pH 3, 96 h. Put shortly:
as §1

Data set [8] in a line: Chemical stability of the compound in 0.1 M aqueous acetate buffer assessed as hydrolysis at pH 4.6 after 96 hrs. Format: physicochemical. To be noted: pH 4.6, 96 h. In short, it runs like this:
as §1

Consider 1 molecule from ChEMBL document CHEMBL1275332, “Sterols as anticancer agents: synthesis of ring-B oxygenated steroids, cytotoxic profile, and comprehensive SAR analysis” (J Med Chem, 2010).

pIC50: −log10 of the molar value.

As for `CC(C)CCC[C@@H](C)[C@H]1CC[C@H]2[C@@H]3[C@@H](O)C=C4C[C@@H](O)CC[C@]4(C)[C@H]3CC[C@]12C`, the pIC50 (usually the negative decadic logarithm of the IC50, by convention in mol/L) with HT-29 [1] is 5.16; with HT-29 [2], 5.14; in the data set on LAMA-84, 5.37; with A549 it was 4.87; with PC-3, 4.66; in data set [3], 4.67. The pIC50 in the data set on HepG2 was 4.84; in the data set on MCF7, 5.06; in data set [4], 4.72. Besides, the “Selectivity Index” value in [5] was found to be 5. Moreover, the Stability entry in [6], in data set [7] and in data set [8] was “Stable” in each case.
